According to ChEMBL document CHEMBL2021781, “Dual targeting of histone deacetylase and topoisomerase II with novel bifunctional inhibitors” (J Med Chem, 2012):
Active and inactive are the calls of the source. No cut-off for these calls is given here.

Legend:
[1] = biological target: DNA topoisomerase 2-alpha (Homo sapiens) (UniProt P11388); assay: Inhibition of Topoisomerase 2 assessed as kinetoplast DNA decatenation at 50 uM after 10 mins by electrophoretic analysis
[2] = biological target: DNA topoisomerase 2-alpha (Homo sapiens) (UniProt P11388); assay: Inhibition of topoisomerase 2 in human DU145 cells assessed as stabilization of enzyme-DNA cleavage complex at […] after 72 hrs by immunoblot analysis; assay type: cell-based; details: DU-145
[3] = tested on: SK-MES-1; assay: Antiproliferative activity against human SKMES1 cells after 72 hrs by MTS assay; assay type: functional, cell-based; details: SK-MES-1, 72 h
[4] = tested on: DU-145; assay: Antiproliferative activity against human DU145 cells after 72 hrs by MTS assay; assay type: functional, cell-based; details: DU-145, 72 h
Summary of the method: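 DU-145 cells passaged 24 h before dosing and exposed 72 h; compounds from 10 mM DMSO stocks; controls given media with 0.1% DMSO; 37°C, 5% CO2. Viability read by MTS assay, with Trypan Blue staining also used. IC50 from the average of two experiments, each run in triplicate.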

[5] = tested on: MCF7; assay: Antiproliferative activity against human MCF7 cells after 72 hrs by MTS assay; assay type: functional, cell-based; details: MCF7, 72 h
[6] = biological target: T1, Protein deacetylase HDAC6 (Homo sapiens) (UniProt Q9UBN7); details: DU-145, 10 uM
T1 sequence (whole entry): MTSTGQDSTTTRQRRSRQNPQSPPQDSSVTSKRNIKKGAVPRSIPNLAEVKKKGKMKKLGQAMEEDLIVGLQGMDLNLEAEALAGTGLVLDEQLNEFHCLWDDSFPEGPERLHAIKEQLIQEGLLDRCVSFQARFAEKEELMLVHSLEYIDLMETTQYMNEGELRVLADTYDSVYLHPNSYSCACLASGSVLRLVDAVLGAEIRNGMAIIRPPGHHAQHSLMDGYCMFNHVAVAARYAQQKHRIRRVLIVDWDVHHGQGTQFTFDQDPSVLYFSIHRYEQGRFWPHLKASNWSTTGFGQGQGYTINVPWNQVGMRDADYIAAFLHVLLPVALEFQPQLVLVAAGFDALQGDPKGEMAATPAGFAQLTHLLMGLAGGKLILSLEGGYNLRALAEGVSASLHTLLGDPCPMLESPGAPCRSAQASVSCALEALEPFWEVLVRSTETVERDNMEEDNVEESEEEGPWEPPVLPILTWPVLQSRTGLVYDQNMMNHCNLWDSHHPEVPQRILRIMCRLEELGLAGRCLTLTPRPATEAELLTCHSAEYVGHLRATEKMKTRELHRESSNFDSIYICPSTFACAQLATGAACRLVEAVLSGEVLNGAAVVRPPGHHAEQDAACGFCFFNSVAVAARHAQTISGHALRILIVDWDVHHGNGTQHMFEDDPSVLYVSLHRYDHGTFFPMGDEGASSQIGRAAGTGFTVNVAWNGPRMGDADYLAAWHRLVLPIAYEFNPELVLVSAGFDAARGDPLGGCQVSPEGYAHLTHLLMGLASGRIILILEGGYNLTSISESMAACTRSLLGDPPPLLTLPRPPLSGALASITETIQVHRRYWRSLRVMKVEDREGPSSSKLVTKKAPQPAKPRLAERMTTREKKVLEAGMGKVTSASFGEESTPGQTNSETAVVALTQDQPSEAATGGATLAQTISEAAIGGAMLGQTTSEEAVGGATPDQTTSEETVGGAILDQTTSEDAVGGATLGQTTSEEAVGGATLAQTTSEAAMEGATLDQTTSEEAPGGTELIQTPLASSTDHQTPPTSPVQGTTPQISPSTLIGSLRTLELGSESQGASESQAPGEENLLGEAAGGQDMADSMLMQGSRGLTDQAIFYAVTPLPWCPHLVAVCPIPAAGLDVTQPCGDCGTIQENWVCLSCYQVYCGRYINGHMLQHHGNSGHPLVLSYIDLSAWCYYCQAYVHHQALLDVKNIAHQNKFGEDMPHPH

[7] = Drug uptake in human A549 cell vesicle like body at 1 uM after 4 hrs by confocal microscopic analysis; assay type: ADME, cell-based; details: a549, 4 h
Summary of the method: (§1)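 Cells plated on glass coverslips 24 h beforehand, then incubated in fresh medium with compound at 1 μM for 4 h. Washed with PBS, coverslips mounted and imaged by confocal microscopy at 488 nm excitation. DU-145 (prostate carcinoma) shown in main text; A549 lung tumour cells treated likewise.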

[8] = biological target: DNA topoisomerase 2-alpha (Homo sapiens) (UniProt P11388); assay: Inhibition of topoisomerase 2 in human DU145 cells assessed as stabilization of enzyme-DNA cleavage complex at […] after 30 mins by immunoblot analysis; assay type: cell-based; details: DU-145
[9] = Drug uptake in human DU145 cell vesicle like body at 1 uM after 4 hrs by confocal microscopic analysis; assay type: ADME, cell-based; details: du-145, 4 h; summary of the method: as §1
[10] = biological target: T2, Histone deacetylase (Homo sapiens) (UniProt Q13547+O15379+Q9UBN7+Q92769+Q9UQL6+Q8WUI4+Q9BY41+Q96DB2+P56524+Q9UKV0+Q969S8); assay: Inhibition of HDAC in human DU145 cells assessed as upregulation of p21 expression at 5 times IC50 concentration after 4 hrs by Western blot analysis relative to control; assay type: cell-based; details: DU-145
Summary of the method: (§2)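 Lysed in RIPA with protease inhibitors, cleared 14,000 RPM at 4°C. Immunoblotted, probing acetylated versus total tubulin; p21 also checked. Near-infrared detection at 700/800 nm.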

[11] = biological target: T3, Histone deacetylase 8 (Homo sapiens, UniProt Q9BY41); assay: Inhibition of HDAC8 in human HeLa cell nuclear extract using Fluor de Lys as substrate after 15 mins by fluorometric analysis
T3 sequence (Q9BY41 whole entry): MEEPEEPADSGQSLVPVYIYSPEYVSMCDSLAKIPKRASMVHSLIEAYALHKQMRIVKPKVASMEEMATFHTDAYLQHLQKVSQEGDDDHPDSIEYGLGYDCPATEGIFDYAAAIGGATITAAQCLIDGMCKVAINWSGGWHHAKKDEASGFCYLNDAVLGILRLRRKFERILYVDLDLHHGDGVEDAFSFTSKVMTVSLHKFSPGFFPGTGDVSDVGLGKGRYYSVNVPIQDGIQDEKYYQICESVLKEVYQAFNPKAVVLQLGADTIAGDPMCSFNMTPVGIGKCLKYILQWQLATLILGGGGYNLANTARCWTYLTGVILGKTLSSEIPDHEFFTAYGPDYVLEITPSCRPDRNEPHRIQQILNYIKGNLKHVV

[12] = biological target: T4, Protein deacetylase HDAC6 (Homo sapiens, UniProt Q9UBN7); assay: Inhibition of HDAC6 in human HeLa cell nuclear extract using Fluor de Lys as substrate after 15 mins by fluorometric analysis
T4 sequence (Q9UBN7 whole entry): T1 sequence (whole entry)

[13] = biological target: T2, Histone deacetylase (Homo sapiens); assay: Inhibition of HDAC in human DU145 cells assessed as upregulation of p21 expression at IC50 concentration after 4 hrs by Western blot analysis relative to control; assay type: cell-based; details: DU-145; summary of the method: as §2
[14] = biological target: Histone deacetylase (HDAC1 and HDAC2) (Homo sapiens, UniProt Q13547+Q92769); assay: Inhibition of HDAC1/2 in human HeLa cell nuclear extract using Fluor de Lys as substrate after 15 mins by fluorometric analysis; assay type: protein assay
[15] = biological target: Histone deacetylase 1 (Homo sapiens, UniProt Q13547); assay: Inhibition of HDAC1 in human HeLa cell nuclear extract using Fluor de Lys as substrate after 15 mins by fluorometric analysis
[16] = biological target: T2, Histone deacetylase (Homo sapiens); assay: Inhibition of HDAC in human DU145 cells assessed as histone H3 hyperacetylation at 0.1 to 0.5 uM after 24 hrs by Western blot analysis; assay type: cell-based; details: DU-145
Summary of the method: (§3)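 DU-145 cells passaged 24 h before dosing, then exposed 24 h to compound in growth medium (final DMSO 0.1%); controls received 0.1% DMSO. Lysed in RIPA with protease inhibitors at 4°C, cleared at 14,000 × g. Protein quantified against BSA, boiled, transferred to nitrocellulose. Probed for acetyl-H3, acetyl-H4 and p21waf1 with actin loading control; read by near-infrared scanning at 700/800 nm.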

[17] = biological target: DNA topoisomerase 2-alpha (Homo sapiens) (UniProt P11388); assay: Inhibition of topoisomerase 2 in human DU145 cells assessed as stabilization of enzyme-DNA cleavage complex at 90 nM after 30 mins by immunoblot analysis; assay type: cell-based; details: DU-145
[18] = biological target: DNA topoisomerase 2-alpha (Homo sapiens) (UniProt P11388); assay: Inhibition of topoisomerase 2 in human DU145 cells assessed as stabilization of enzyme-DNA cleavage complex at 90 nM after 72 hrs by immunoblot analysis; assay type: cell-based; details: DU-145
[19] = biological target: T2, Histone deacetylase (Homo sapiens); assay: Inhibition of HDAC in human DU145 cells assessed as histone H4 acetylation after 24 hrs by Western blot analysis; assay type: cell-based; details: DU-145; summary of the method: as §3
[20] = biological target: T1, Protein deacetylase HDAC6 (Homo sapiens); assay: Inhibition of HDAC6-mediated tubulin acetylation in human DU145 cells at 500 nM after 4 hrs by Western blot analysis; assay type: cell-based; details: DU-145; summary of the method: as §2
[21] = biological target: T2, Histone deacetylase (Homo sapiens); assay: Inhibition of HDAC in human DU145 cells assessed as upregulation of p21waf1 protein expression at 0.1 uM after 24 hrs by Western blot analysis; assay type: cell-based; details: DU-145; summary of the method: as §3
[22] = biological target: T1, Protein deacetylase HDAC6 (Homo sapiens); assay: Inhibition of HDAC6-mediated tubulin acetylation in human DU145 cells at 90 nM after 4 hrs by Western blot analysis; assay type: cell-based; details: DU-145
Summary of the method: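 DU-145 cells passaged 24 h before dosing, then treated 4 h, with no more than 0.1% DMSO including controls. Lysis in RIPA buffer with protease inhibitors, protein quantified against a BSA standard, SDS-PAGE and transfer. Blots probed with rabbit anti-tubulin and mouse anti-acetyl tubulin, read by near-infrared imaging at 700/800 nm.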

[23] = Drug uptake in human A549 cell nucleus at 1 uM after 4 hrs by confocal microscopic analysis; assay type: ADME, cell-based; details: a549, 4 h; summary of the method: as §1
[24] = Drug uptake in human DU145 cell perinuclear region at 1 uM after 4 hrs by confocal microscopic analysis; assay type: ADME, cell-based; details: du-145, 4 h
Summary of the method: (§4)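 Cells plated on glass coverslips 24 h ahead, then given fresh media with compound at 1 μM for 4 h. After a PBS wash, coverslips were mounted and intracellular distribution imaged by confocal microscopy, excitation 488 nm. Done in DU-145 cells, with A549 lung tumor cells also examined.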

[25] = Drug uptake in human A549 cell perinuclear region at 1 uM after 4 hrs by confocal microscopic analysis; assay type: ADME, cell-based; details: a549, 4 h; summary of the method: as §4
[26] = Drug uptake in human DU145 cell nucleus at 1 uM after 4 hrs by confocal microscopic analysis; assay type: ADME, cell-based; details: du-145, 4 h; summary of the method: as §1

Sequence of Histone deacetylase 1 (Q13547 whole entry): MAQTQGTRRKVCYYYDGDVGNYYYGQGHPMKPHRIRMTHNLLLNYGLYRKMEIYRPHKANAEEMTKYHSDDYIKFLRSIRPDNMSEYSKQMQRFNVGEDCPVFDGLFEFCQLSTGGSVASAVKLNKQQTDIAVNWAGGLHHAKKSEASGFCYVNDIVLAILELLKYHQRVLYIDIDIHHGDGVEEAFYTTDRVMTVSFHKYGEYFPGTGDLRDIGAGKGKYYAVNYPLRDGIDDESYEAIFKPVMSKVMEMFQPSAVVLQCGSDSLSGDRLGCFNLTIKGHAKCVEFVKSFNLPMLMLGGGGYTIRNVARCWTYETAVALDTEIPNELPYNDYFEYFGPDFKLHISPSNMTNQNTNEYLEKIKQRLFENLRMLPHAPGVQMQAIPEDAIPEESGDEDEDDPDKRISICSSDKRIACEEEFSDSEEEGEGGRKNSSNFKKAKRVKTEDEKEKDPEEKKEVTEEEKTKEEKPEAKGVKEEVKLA
Sequence of DNA topoisomerase 2-alpha (Homo sapiens) (P11388 whole entry): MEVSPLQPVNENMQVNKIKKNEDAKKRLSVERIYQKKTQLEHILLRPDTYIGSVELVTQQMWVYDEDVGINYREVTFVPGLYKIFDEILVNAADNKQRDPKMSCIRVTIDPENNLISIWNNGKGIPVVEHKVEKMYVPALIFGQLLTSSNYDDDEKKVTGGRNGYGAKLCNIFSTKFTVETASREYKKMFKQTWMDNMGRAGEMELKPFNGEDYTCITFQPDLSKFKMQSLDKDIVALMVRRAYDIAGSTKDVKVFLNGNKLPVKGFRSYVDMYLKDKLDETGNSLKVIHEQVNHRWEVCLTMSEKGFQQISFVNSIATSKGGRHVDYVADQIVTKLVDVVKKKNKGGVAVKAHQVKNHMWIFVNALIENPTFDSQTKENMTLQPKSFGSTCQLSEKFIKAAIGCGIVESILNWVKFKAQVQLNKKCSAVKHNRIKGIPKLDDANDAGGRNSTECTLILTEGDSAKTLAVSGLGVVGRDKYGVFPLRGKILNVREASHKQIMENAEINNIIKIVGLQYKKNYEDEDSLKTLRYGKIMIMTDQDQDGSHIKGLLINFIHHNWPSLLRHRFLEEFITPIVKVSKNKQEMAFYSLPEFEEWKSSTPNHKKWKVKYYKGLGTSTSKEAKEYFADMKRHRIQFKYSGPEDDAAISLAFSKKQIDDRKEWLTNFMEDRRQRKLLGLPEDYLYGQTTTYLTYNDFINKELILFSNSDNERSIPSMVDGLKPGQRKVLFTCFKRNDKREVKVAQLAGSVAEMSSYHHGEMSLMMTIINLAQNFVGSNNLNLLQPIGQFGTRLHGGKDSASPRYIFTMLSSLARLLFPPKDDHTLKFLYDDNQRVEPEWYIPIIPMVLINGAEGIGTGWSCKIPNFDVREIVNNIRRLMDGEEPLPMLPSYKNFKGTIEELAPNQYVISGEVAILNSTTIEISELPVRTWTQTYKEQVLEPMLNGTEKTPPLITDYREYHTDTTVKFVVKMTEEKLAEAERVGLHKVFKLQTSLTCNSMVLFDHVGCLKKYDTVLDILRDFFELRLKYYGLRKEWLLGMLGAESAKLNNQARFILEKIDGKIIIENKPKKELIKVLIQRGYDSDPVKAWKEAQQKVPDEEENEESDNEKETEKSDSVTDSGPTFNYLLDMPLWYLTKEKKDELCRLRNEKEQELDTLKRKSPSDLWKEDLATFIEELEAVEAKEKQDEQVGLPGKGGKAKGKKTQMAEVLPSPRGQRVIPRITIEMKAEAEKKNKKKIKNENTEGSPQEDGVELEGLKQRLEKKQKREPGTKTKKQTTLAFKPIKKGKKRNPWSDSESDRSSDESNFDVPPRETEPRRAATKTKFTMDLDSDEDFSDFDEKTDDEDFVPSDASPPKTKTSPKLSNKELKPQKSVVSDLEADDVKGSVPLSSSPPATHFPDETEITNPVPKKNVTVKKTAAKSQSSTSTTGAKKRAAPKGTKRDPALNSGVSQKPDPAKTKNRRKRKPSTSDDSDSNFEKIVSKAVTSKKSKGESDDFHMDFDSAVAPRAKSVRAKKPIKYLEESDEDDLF

SMILES	inhibition [1]	IC50 [3]	IC50 [4]	IC50 [5]	Activity [10]	IC50 [11]	IC50 [12]	Activity [13]	IC50 [14]	IC50 [15]	further results
COc1cccc2c1C(=O)c1c(O)c3c(c(O)c1C2=O)C[C@@](O)(C(C)=O)C[C@@H]3O[C@H]1C[C@H](NCc2ccc(-c3cn(CCCCCC(=O)NO)nn3)cc2)[C@H](O)[C@H](C)O1	Active	4.68 µM	1.61 µM	13.4 µM	inactive	4.13 µM	0.03 µM	inactive	–	–	inhibition [2]: inactive; inhibition [6]: Active; Drug uptake [7]: Active; inhibition [8]: Active; Drug uptake [9]: Active
COc1cccc2c1C(=O)c1c(O)c3c(c(O)c1C2=O)C[C@@](O)(C(C)=O)C[C@@H]3O[C@H]1C[C@H](NCc2ccc(-c3cn(CCCCC(=O)NO)nn3)cc2)[C@H](O)[C@H](C)O1	Active	15.3 µM	5.39 µM	24.5 µM	–	–	0.555 µM	–	0.0899 µM	4.6 µM	–
COc1cccc2c1C(=O)c1c(O)c3c(c(O)c1C2=O)C[C@@](O)(C(C)=O)C[C@@H]3O[C@H]1C[C@H](NCc2ccc(-c3cn(CCCCCCCC(=O)NO)nn3)cc2)[C@H](O)[C@H](C)O1	Active	2.61 µM	2.06 µM	14.8 µM	–	0.379 µM	0.019 µM	–	0.0042 µM	0.011 µM	–
COc1cccc2c1C(=O)c1c(O)c3c(c(O)c1C2=O)C[C@@](O)(C(C)=O)C[C@@H]3O[C@H]1C[C@H](NCc2ccc(-c3cn(CCCCCCC(=O)NO)nn3)cc2)[C@H](O)[C@H](C)O1	Active	3.31 µM	2.92 µM	10.6 µM	–	0.71 µM	0.02 µM	–	0.0009 µM	0.008 µM	–
O=C(CCCCCCC(=O)Nc1ccccc1)NO [VORINOSTAT]	–	–	2.12 µM	–	–	–	–	–	–	–	–
COc1cccc2c1C(=O)c1c(O)c3c(c(O)c1C2=O)C[C@@](O)(C(C)=O)C[C@@H]3O[C@H]1C[C@H](N)[C@H](O)[C@H](C)O1 [DAUNORUBICIN]	Active	0.17 µM	0.09 µM	0.95 µM	inactive	–	–	inactive	–	–	inhibition [16]: Active; inhibition [17]: Active; inhibition [18]: Active; inhibition [19]: Dose-dependent effect; inhibition [20]: Active; inhibition [21]: inactive; inhibition [22]: inactive; Drug uptake [23]: Active; Drug uptake [24]: Active; Drug uptake [25]: Active; Drug uptake [26]: Active
